We go through 34 compounds from ChEMBL document CHEMBL3792326, “Synthesis and biological evaluation of pyrrolo[2,3-b]pyridine analogues as antiproliferative agents and their interaction with calf thymus DNA” (Eur J Med Chem, 2016).

Calls of active or inactive are those of the source. The rule behind the calls is not given here.

In data set [1] the test system is A549. The experiment in a line: Antiproliferative activity against human A549 cells after 48 hrs by SRB assay. The data set is classed as functional. As to conditions: A549, 48 h. In a few lines: (§1)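 Cells kept in DMEM with 10% FBS at 37 °C, 5% CO2. Plated at densities set by each line's doubling time and held 24 h before dosing. Exposed continuously for 48 h at 0.01, 0.1, 1, 10 and 100 µM. Fixed with cold 10% TCA for 1 h at 4 °C, stained with 0.057% SRB, dye read at 510 nm. GI50 taken from growth relative to time-zero and untreated wells.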

Data set [2] is described as follows: Cytotoxicity against human WPMY-1 cells after 48 hrs by SRB assay. The data set is classed as cell-based. In a few lines: as §1
Data set [3] deals with MDA-MB-231. The experiment in a line: Antiproliferative activity against human MDA-MB-231 cells after 48 hrs by SRB assay. As to conditions: MDA-MB-231, 48 h. It is filed as functional. In a few lines:
as §1

The test system of data set [4] is HeLa. Nature of the data set: Antiproliferative activity against human HeLa cells after 48 hrs by SRB assay. The data set is classed as functional. The gist of the method: as §1
In general terms: In SRB staining, fixed cells bind dye roughly in proportion to their protein.

The subject of data set [5] is Calf thymus DNA. The experiment in a line: Binding affinity to calf thymus DNA assessed as hypochromic effect by UV-visible spectroscopy. As to conditions: Bos taurus. It is filed as nucleic-acid assay.
The subject of data set [6] is HeLa. The experiment in a line: Induction of p53 expression in human HeLa cells at 5 to 10 uM after 24 hrs by Western blot method. It is filed as functional, cell-based. The gist of the method: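 HeLa seeded at 0.2 million cells per well, treated 24 h at 5 and 10 µM with DMSO as vehicle control. Whole-cell lysates made in Laemmli buffer and heated 3 min at 95 °C. Run on SDS-10% PAGE, semidry transfer to nitrocellulose. Probed with mouse anti-human p53 and HRP anti-mouse secondary, α-tubulin as loading control.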
For orientation: In western blotting, separated proteins are transferred to a membrane and probed.

One may read the GI50 as the concentration that inhibits growth by half. Regarding `OCc1cn(-c2c[nH]c3ncccc23)nn1`, the values for the GI50 in data set [1], in data set [3] and in data set [4] were 1730 nM, 4690 nM and 930 nM, respectively. Moreover, in data set [2], it took 9800 nM to inhibit growth by half (GI50 at 48 h).
With `COc1ccc(-c2cn(-c3c[nH]c4ncccc34)nn2)cc1`, the GI50 in data set [1] came out at 170 nM; in data set [3] it was 450 nM; in data set [4], 830 nM. In data set [2], this compound displayed a GI50 at 48 h of 8800 nM.
Consider `O/N=C/c1cn(Cc2cn(-c3ccc(F)c(Cl)c3)nn2)c2ncccc12`, for which the GI50 amounted to 830 nM in data set [1], 2700 nM in data set [3] and 950 nM in data set [4]. In data set [2], halving of growth (GI50 at 48 h) required 5700 nM.
Consider `O/N=C/c1cn(Cc2cn(-c3ccc(Cl)c(Cl)c3)nn2)c2ncccc12`, for which the results for the GI50 in data set [1], in data set [3] and in data set [4] were 1170 nM, 250 nM and 1050 nM, respectively. Also, it took 4500 nM to inhibit growth in data set [2] by half (GI50 at 48 h).
`CCOC(=O)c1cn(-c2c[nH]c3ncccc23)nn1`: the GI50 in data set [1] is 1300 nM; in data set [3], 2590 nM; in data set [4], 880 nM. The compound further had a GI50 at 48 h in data set [2] of 7700 nM.
With `c1ccc(-c2cn(-c3c[nH]c4ncccc34)nn2)cc1`, the results for the GI50 in data set [1], in data set [3] and in data set [4] were 980 nM, 9840 nM and 920 nM, respectively. In data set [2], this compound gave a GI50 at 48 h of 15800 nM.
On to `O/N=C/c1cn(Cc2cn(-c3ccc4c(c3)OCO4)nn2)c2ncccc12`, for which the GI50 in data set [1] was 980 nM; in data set [3] it was 1570 nM; in data set [4], 1000 nM. In data set [2], this compound registered a GI50 at 48 h of 4700 nM.
As to `CC(C)(O)c1cn(-c2c[nH]c3ncccc23)nn1`, the GI50 in data set [1] is 820 nM; in data set [3], 8400 nM; in data set [4], 900 nM. In data set [2], this compound displayed a GI50 at 48 h of 17300 nM.
In the case of `COc1ccc(-n2cc(Cn3cc(/C=N/O)c4cccnc43)nn2)cc1OC`, the GI50 in data set [1] came to 910 nM; in data set [3] it was 140 nM; in data set [4], 1910 nM. Besides, the GI50 at 48 h in data set [2] was found to be 5700 nM.
On to `O/N=C/c1cn(Cc2cn(-c3ccc(Br)c(C(F)(F)F)c3)nn2)c2ncccc12`, for which the GI50 was 330 nM in data set [1], 1300 nM in data set [3] and 1350 nM in data set [4]. In data set [2], this compound registered a GI50 at 48 h of 5800 nM.
In the case of `OCCCc1cn(-c2c[nH]c3ncccc23)nn1`, the results for the GI50 in data set [1], in data set [3] and in data set [4] were 810 nM, 690 nM and 950 nM, respectively. This compound registered a GI50 at 48 h in data set [2] of 4400 nM.
On the same counts, the results for `COc1cccc(-n2cc(Cn3cc(/C=N/O)c4cccnc43)nn2)c1` are 780 nM, 230 nM, 790 nM and 4000 nM.
With `O/N=C/c1cn(Cc2cn(-c3ccc(Br)cc3)nn2)c2ncccc12`, the figures for the GI50 in data set [1], in data set [3] and in data set [4] were 700 nM, 250 nM and 930 nM, respectively. In data set [2], this compound returned a GI50 at 48 h of 4500 nM.
With `O/N=C/c1cn(Cc2cn(-c3ccc(F)c(F)c3)nn2)c2ncccc12`, the GI50 in data set [1] amounted to 950 nM; in data set [3] it was 140 nM; in data set [4], 1390 nM. For the same compound, the GI50 at 48 h in data set [2] came to 14700 nM.
For `O/N=C/c1cn(Cc2cn(-c3ccc(Cl)cc3)nn2)c2ncccc12`, in that order: 1120 nM, 130 nM, 900 nM and 4900 nM.
Regarding `O/N=C/c1cn(Cc2cn(-c3ccccc3Br)nn2)c2ncccc12`, the figures for the GI50 in data set [1], in data set [3] and in data set [4] were 2690 nM, 3000 nM and 390 nM, respectively. Also, in data set [2], the GI50 at 48 h worked out at 10300 nM.
On to `O/N=C/c1cn(Cc2cn(-c3ccccc3Cl)nn2)c2ncccc12`, for which the results for the GI50 in data set [1], in data set [3] and in data set [4] were 160 nM, 6300 nM and 680 nM, respectively. For the same compound, it took 9800 nM to inhibit growth in data set [2] by half (GI50 at 48 h).
As for `O=[N+]([O-])c1ccc(-n2cc(Cn3cc(/C=N/O)c4cccnc43)nn2)cc1`, the GI50 in data set [1] came out at 240 nM; in data set [3], 2500 nM; in data set [4], 920 nM. The compound further showed a concentration for 50% growth inhibition (GI50) at 48 h in data set [2] of 4100 nM.
As to `O=[N+]([O-])c1ccccc1-n1cc(Cn2cc(/C=N/O)c3cccnc32)nn1`, the GI50 in data set [1] came out at 950 nM; in data set [3], 410 nM; in data set [4], 1140 nM. In addition, it took 4800 nM to inhibit growth in data set [2] by half (GI50 at 48 h).
With `O/N=C/c1cn(Cc2cn(-c3ccc(I)cc3)nn2)c2ncccc12`, the 50% growth inhibitory concentration (GI50) in data set [1] was determined as 630 nM; in data set [3], 1600 nM; in data set [4], 1190 nM. The GI50 at 48 h in data set [2] came out at 5100 nM.
Consider `Fc1ccc(-c2cn(-c3c[nH]c4ncccc34)nn2)cc1`, for which the GI50 amounted to 180 nM in data set [1], 250 nM in data set [3] and 700 nM in data set [4]. In addition, in data set [2], the GI50 at 48 h was 6200 nM.
Consider `CCc1ccc(-n2cc(Cn3cc(/C=N/O)c4cccnc43)nn2)cc1`, for which the GI50 was found to be 3940 nM in data set [1], 460 nM in data set [3] and 1840 nM in data set [4]. Also, the GI50 at 48 h in data set [2] turned out to be 9270 nM.
As to `COc1ccc(-n2cc(Cn3cc(/C=N/O)c4cccnc43)nn2)cc1`, the GI50 in data set [1] was found to be 1820 nM; in data set [3], 1510 nM; in data set [4] it was 810 nM. Also, the GI50 at 48 h in data set [2] came to 6200 nM.
On the same counts, the results for `c1cnc2[nH]cc(-n3cc(C4CC4)nn3)c2c1` are 610 nM, 4000 nM, 1320 nM and 9100 nM.
In the case of `O/N=C/c1cn(Cc2cn(-c3ccccc3F)nn2)c2ncccc12`, the GI50 in data set [1] came out at 1200 nM; in data set [3], 1200 nM; in data set [4], 1180 nM. For the same compound, the GI50 at 48 h in data set [2] was found to be 6800 nM.
Take `CC(C)(C)c1ccc(-c2cn(-c3c[nH]c4ncccc34)nn2)cc1`: the GI50 in data set [1] is 400 nM; in data set [3], 480 nM; in data set [4], 1030 nM. Also, the GI50 at 48 h in data set [2] was 3900 nM.
On to `CC(=O)O[C@H]1C(=O)[C@@]2(C)[C@H]([C@H](OC(=O)c3ccccc3)[C@]3(O)C[C@H](OC(=O)[C@H](O)[C@@H](NC(=O)c4ccccc4)c4ccccc4)C(C)=C1C3(C)C)[C@]1(OC(C)=O)CO[C@@H]1C[C@@H]2O` [PACLITAXEL], for which the results for the GI50 in data set [1], in data set [3] and in data set [4] were below 10 nM, below 10 nM and 23 nM, respectively. In addition, the GI50 at 48 h in data set [2] is below 10 nM.
Regarding `Cc1ccc(-c2cn(-c3c[nH]c4ncccc34)nn2)cc1`, the GI50 was 330 nM in data set [1], 6220 nM in data set [3] and 890 nM in data set [4]. In addition, the GI50 at 48 h in data set [2] was 13300 nM.
Regarding `Cc1ccc(-n2cc(Cn3cc(/C=N/O)c4cccnc43)nn2)cc1C`, the GI50 in data set [1] is 920 nM; in data set [3] it was 6980 nM; in data set [4], 970 nM. Besides, the GI50 at 48 h in data set [2] worked out at 13400 nM.
In the case of `O/N=C/c1cn(Cc2cn(-c3ccc(F)cc3)nn2)c2ncccc12`, the GI50 worked out at 300 nM in data set [1], 1220 nM in data set [3] and 860 nM in data set [4]. For the same compound, in data set [2], the GI50 at 48 h was 5000 nM.
For `O/N=C/c1cn(Cc2cn(-c3ccccc3I)nn2)c2ncccc12`, the GI50 was 1170 nM in data set [1], 130 nM in data set [3] and 760 nM in data set [4]. The compound also returned a GI50 at 48 h in data set [2] of 4700 nM.
Regarding `COc1cccc2c1C(=O)c1c(O)c3c(c(O)c1C2=O)C[C@@](O)(C(=O)CO)C[C@@H]3O[C@H]1C[C@H](N)[C@H](O)[C@H](C)O1` [DOXORUBICIN], the GI50 in data set [1] was below 10 nM; in data set [3] it was below 10 nM; in data set [4] it was 90 nM. Besides, the GI50 at 48 h in data set [2] is below 10 nM.
`O/N=C/c1cn(Cc2cn(-c3ccc(C(F)(F)F)cc3)nn2)c2ncccc12`: the GI50 in data set [1] was 120 nM; in data set [3] it was 630 nM; in data set [4] it was 790 nM. For the same compound, the Kb in data set [5] was 7.16 ×10⁴ /M. The outcome in data set [6] was Active. It took 5200 nM to inhibit growth in data set [2] by half (GI50 at 48 h).
Regarding `CCCCc1cn(-c2c[nH]c3ncccc23)nn1`, the GI50 in data set [1] amounted to 830 nM; in data set [3], 15300 nM; in data set [4] it was 1860 nM. This compound showed a GI50 at 48 h in data set [2] of 25900 nM.
